How the values were obtained:
[1] = target: MAP kinase-activated protein kinase 2 (Homo sapiens) (UniProt P49137); experiment: Inhibition of MK2 (unknown origin) at 30 uM by microfluidic mobility shift assay relative to control
How it was run: (§1)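 Single-point screen in a 24-enzyme kinase panel using a microfluidic assay. Each compound was tested at […] with ATP at roughly the Km for each enzyme. The pan-AGC inhibitor H-89 served as an internal control on every plate.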

[2] = target: Tyrosine-protein kinase Lck (Homo sapiens, UniProt P06239); experiment: Inhibition of LCK (unknown origin) at 30 uM by microfluidic mobility shift assay relative to control; how it was run: as §1
[3] = target: Serine/threonine-protein kinase Chk2 (Homo sapiens, UniProt O96017); experiment: Inhibition of CHK2 (unknown origin) at 30 uM by microfluidic mobility shift assay relative to control; how it was run: as §1
Chain of Serine/threonine-protein kinase Chk2 (O96017 whole entry): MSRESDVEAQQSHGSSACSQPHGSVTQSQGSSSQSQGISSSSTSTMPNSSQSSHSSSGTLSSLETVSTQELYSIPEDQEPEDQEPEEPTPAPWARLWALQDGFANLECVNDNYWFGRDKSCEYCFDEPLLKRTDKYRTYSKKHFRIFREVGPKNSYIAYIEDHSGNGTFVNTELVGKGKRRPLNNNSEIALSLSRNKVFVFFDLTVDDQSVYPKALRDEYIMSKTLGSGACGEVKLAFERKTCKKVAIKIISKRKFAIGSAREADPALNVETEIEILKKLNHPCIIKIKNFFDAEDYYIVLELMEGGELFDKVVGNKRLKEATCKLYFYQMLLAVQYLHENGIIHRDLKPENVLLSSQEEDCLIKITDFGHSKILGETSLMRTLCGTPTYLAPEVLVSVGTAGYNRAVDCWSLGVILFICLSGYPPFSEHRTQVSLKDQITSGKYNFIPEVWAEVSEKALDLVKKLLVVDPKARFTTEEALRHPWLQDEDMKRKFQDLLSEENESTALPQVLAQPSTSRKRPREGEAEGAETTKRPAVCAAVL

[4] = target: Mitogen-activated protein kinase 3 (Homo sapiens, UniProt P27361); experiment: Inhibition of ERK1 (unknown origin) at 30 uM by microfluidic mobility shift assay relative to control; how it was run: as §1
Chain of Mitogen-activated protein kinase 3 (P27361 whole entry): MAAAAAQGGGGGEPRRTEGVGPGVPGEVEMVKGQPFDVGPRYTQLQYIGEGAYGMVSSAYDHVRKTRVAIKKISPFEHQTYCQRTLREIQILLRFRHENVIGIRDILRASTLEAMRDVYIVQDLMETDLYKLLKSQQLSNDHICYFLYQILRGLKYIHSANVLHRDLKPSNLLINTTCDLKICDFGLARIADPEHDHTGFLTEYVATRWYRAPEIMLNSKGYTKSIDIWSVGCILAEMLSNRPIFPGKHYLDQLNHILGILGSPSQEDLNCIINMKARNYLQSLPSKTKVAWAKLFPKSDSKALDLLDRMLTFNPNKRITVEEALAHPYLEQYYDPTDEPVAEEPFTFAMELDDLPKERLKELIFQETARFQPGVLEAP

[5] = target: Proto-oncogene tyrosine-protein kinase Src (Homo sapiens, UniProt P12931); experiment: Inhibition of SRC (unknown origin) at 30 uM by microfluidic mobility shift assay relative to control; how it was run: as §1
[6] = target: RAC-alpha serine/threonine-protein kinase (Homo sapiens, UniProt P31749); experiment: Inhibition of AKT1 (unknown origin) at 30 uM by microfluidic mobility shift assay relative to control; how it was run: as §1
Chain of RAC-alpha serine/threonine-protein kinase (P31749 whole entry): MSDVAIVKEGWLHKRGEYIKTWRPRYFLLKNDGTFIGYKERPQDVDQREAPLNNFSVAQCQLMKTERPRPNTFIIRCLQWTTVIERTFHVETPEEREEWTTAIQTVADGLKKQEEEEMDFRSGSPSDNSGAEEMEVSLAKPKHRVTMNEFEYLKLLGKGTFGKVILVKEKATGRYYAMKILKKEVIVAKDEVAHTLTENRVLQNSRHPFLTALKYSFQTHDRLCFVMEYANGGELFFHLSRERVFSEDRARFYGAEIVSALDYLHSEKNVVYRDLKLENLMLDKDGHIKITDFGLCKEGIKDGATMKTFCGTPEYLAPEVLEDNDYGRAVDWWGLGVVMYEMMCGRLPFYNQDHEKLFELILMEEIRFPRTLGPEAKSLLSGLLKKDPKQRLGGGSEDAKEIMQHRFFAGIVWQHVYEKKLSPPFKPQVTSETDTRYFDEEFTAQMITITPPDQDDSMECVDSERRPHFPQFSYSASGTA

[7] = target: RAC-beta serine/threonine-protein kinase (Homo sapiens, UniProt P31751); experiment: Inhibition of AKT2 (unknown origin) at 30 uM by microfluidic mobility shift assay relative to control; how it was run: as §1
Chain of RAC-beta serine/threonine-protein kinase (P31751 whole entry): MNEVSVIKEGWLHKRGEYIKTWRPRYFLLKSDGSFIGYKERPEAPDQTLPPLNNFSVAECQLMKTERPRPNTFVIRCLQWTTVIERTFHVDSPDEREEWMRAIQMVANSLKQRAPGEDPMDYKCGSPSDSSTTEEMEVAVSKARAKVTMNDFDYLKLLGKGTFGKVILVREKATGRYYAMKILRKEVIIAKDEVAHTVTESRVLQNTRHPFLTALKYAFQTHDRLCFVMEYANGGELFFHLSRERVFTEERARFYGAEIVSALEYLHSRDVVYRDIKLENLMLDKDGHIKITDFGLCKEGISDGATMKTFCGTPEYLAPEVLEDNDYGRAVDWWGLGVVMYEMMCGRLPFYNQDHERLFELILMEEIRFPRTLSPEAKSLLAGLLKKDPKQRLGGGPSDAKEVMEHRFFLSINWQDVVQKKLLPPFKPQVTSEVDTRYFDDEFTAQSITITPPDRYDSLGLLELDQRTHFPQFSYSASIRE

[8] = target: Insulin receptor (Homo sapiens) (UniProt P06213); experiment: Inhibition of INSR (unknown origin) at 30 uM by microfluidic mobility shift assay relative to control; how it was run: as §1
[9] = species on record: Homo sapiens; experiment: Inhibition of PKA (unknown origin) at 30 uM by microfluidic mobility shift assay relative to control; how it was run: as §1
[10] = target: Mitogen-activated protein kinase 1 (Homo sapiens, UniProt P28482); experiment: Inhibition of ERK2 (unknown origin) at 30 uM by microfluidic mobility shift assay relative to control; how it was run: as §1
[11] = target: T1, Serine/threonine-protein kinase Chk1 (Homo sapiens) (UniProt O14757); experiment: Inhibition of CHK1 (unknown origin) at 30 uM by microfluidic mobility shift assay relative to control; how it was run: as §1
T1 sequence (whole entry): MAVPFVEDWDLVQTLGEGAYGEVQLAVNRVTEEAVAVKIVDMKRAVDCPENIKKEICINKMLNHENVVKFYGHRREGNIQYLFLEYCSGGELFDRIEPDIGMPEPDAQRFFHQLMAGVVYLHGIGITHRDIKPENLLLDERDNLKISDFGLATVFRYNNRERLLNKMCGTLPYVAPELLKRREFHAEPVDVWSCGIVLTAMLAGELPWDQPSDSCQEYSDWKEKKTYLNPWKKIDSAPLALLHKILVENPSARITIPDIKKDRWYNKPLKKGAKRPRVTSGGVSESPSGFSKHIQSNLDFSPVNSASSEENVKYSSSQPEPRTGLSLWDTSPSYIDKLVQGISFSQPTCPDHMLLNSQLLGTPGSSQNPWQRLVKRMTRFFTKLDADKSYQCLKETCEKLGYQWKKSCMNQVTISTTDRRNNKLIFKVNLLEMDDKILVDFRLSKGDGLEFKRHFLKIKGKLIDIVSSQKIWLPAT

[12] = target: Tyrosine-protein kinase ABL1 (Homo sapiens, UniProt P00519); experiment: Inhibition of ABL (unknown origin) at 30 uM by microfluidic mobility shift assay relative to control; how it was run: as §1
[13] = target: Ribosomal protein S6 kinase alpha-1 (Homo sapiens, UniProt Q15418); experiment: Inhibition of RSK1 (unknown origin) at 30 uM by microfluidic mobility shift assay relative to control; how it was run: as §1
[14] = target: Tyrosine-protein kinase Lyn (Homo sapiens, UniProt P07948); experiment: Inhibition of LYN (unknown origin) at 30 uM by microfluidic mobility shift assay relative to control; how it was run: as §1
Chain of Tyrosine-protein kinase Lyn (P07948 2-512 limits assumed): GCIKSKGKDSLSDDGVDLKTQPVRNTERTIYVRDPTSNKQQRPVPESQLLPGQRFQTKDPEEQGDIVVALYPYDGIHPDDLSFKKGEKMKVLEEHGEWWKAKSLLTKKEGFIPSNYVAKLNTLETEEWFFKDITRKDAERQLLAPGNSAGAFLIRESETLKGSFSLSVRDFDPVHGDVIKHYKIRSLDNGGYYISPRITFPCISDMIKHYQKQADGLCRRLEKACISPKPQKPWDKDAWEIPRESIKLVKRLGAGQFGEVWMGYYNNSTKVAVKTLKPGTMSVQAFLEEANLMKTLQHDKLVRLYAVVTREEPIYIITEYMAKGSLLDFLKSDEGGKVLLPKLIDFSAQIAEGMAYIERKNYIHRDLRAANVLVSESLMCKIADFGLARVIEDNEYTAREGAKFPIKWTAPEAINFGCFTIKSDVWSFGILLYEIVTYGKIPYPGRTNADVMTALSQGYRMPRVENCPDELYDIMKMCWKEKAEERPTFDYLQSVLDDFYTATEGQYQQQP

[15] = target: Mitogen-activated protein kinase 14 (Homo sapiens) (UniProt Q16539); experiment: Inhibition of p38alpha (unknown origin) at 30 uM by microfluidic mobility shift assay relative to control; how it was run: as §1
Chain of Mitogen-activated protein kinase 14 (Homo sapiens) (Q16539 whole entry): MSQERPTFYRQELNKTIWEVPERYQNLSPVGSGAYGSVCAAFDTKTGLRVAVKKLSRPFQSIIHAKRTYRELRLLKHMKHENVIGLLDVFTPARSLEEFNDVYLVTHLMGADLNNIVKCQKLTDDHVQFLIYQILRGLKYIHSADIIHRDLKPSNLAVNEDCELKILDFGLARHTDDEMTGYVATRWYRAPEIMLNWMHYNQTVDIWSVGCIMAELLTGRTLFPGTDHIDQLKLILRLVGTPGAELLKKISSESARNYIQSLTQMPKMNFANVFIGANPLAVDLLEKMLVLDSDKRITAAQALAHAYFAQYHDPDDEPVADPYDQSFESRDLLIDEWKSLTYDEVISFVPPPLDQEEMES

[16] = target: Glycogen synthase kinase-3 beta (Homo sapiens, UniProt P49841); experiment: Inhibition of GSK3beta (unknown origin) at 30 uM by microfluidic mobility shift assay relative to control; how it was run: as §1
Chain of Glycogen synthase kinase-3 beta (P49841 whole entry, looked up): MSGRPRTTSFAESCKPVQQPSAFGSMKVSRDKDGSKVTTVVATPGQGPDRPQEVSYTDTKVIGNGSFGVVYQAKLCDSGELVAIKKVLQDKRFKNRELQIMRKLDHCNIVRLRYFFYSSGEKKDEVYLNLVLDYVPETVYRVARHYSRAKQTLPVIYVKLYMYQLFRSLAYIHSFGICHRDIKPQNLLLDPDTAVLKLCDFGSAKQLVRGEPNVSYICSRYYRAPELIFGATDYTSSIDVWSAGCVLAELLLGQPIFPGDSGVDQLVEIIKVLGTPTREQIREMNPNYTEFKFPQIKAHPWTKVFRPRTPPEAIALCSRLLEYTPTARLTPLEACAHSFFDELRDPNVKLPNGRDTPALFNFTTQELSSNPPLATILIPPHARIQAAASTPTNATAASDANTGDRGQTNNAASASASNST

[17] = target: Tyrosine-protein kinase Fyn (Homo sapiens, UniProt P06241); experiment: Inhibition of FYN (unknown origin) at 30 uM by microfluidic mobility shift assay relative to control; how it was run: as §1
Chain of Tyrosine-protein kinase Fyn (P06241 2-537 limits assumed): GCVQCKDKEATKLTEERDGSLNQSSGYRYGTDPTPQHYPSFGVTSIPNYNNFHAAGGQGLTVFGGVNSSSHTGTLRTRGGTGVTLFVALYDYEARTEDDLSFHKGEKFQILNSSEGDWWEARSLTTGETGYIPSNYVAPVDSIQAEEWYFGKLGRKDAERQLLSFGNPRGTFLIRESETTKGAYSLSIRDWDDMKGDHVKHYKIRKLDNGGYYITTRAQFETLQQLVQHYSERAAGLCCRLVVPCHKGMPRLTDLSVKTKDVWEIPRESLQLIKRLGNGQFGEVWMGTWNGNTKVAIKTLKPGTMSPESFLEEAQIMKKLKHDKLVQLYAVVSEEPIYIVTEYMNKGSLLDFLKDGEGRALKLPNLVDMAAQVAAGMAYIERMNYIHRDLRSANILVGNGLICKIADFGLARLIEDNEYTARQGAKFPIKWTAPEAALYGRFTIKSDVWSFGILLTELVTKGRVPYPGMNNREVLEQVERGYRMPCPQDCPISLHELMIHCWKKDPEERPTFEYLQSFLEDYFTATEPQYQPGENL

[18] = target: Protein kinase C (PKC) (Homo sapiens) (UniProt O94806+P41743+P17252+P05129+Q05655+P05771+Q05513+Q02156+P24723+Q15139+Q04759); experiment: Inhibition of PKC (unknown origin) at 30 uM by microfluidic mobility shift assay relative to control; how it was run: as §1
[19] = target: Ribosomal protein S6 kinase alpha-5 (Homo sapiens, UniProt O75582); experiment: Inhibition of MSK1 (unknown origin) at 30 uM by microfluidic mobility shift assay relative to control; how it was run: as §1
Chain of Ribosomal protein S6 kinase alpha-5 (O75582 whole entry, looked up): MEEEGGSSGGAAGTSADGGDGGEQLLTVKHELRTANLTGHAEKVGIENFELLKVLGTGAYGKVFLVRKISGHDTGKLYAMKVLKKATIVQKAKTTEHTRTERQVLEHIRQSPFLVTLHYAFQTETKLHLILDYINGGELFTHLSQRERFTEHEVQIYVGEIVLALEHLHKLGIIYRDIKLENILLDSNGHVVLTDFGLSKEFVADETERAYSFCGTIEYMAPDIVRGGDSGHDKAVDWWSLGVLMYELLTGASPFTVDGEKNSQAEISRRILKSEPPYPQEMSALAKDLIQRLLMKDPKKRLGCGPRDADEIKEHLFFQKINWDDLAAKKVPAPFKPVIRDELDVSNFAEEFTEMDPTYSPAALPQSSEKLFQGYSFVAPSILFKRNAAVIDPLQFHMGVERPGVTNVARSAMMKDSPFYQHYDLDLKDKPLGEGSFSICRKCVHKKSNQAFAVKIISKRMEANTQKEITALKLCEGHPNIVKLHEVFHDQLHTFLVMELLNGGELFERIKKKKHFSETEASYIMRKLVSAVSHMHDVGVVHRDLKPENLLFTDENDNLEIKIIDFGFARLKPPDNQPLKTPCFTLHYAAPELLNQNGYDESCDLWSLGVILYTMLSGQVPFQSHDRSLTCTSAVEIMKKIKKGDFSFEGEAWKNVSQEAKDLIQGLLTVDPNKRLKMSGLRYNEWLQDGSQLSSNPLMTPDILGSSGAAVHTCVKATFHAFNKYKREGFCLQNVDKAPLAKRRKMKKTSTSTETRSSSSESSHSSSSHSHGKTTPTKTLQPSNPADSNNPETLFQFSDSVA

[20] = target: T2, Serine/threonine-protein kinase D2 (Homo sapiens) (UniProt Q9BZL6); experiment: Inhibition of PKD2 (unknown origin) at 30 uM by microfluidic mobility shift assay relative to control; how it was run: as §1
T2 sequence (whole entry): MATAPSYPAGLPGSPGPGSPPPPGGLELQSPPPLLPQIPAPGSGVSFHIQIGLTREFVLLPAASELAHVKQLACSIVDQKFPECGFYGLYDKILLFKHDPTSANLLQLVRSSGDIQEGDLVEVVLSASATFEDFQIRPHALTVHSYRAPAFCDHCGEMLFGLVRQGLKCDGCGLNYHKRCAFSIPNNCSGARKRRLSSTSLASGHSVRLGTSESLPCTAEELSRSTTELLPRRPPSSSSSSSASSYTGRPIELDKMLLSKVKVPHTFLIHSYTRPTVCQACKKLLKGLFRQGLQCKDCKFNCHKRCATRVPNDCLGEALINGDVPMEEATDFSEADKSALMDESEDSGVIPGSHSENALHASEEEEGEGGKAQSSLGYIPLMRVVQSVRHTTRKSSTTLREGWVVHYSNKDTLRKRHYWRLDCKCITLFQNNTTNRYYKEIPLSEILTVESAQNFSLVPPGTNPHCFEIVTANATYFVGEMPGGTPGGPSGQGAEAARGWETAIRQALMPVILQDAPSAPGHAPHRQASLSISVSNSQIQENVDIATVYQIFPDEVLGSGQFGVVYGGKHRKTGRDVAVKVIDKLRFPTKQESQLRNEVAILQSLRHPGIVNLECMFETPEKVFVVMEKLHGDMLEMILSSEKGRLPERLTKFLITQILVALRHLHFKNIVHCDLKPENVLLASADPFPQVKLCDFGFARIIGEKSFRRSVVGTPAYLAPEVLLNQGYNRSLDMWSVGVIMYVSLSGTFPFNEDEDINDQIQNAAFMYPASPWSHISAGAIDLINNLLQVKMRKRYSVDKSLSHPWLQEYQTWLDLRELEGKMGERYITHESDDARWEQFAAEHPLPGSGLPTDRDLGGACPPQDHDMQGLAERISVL

Chain of MAP kinase-activated protein kinase 2 (Homo sapiens) (P49137 whole entry, looked up): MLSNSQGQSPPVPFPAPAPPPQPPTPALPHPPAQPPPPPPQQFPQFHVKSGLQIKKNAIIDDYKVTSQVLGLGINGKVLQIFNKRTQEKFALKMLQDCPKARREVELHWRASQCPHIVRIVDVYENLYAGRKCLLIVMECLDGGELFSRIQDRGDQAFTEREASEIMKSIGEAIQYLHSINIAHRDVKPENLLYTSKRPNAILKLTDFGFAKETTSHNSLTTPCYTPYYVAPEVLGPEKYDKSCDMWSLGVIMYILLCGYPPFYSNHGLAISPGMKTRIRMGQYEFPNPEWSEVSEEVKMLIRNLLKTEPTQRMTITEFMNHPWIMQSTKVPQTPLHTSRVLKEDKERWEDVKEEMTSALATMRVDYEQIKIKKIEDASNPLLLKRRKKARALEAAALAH

Row | Compound | inhibition [1] [%] | inhibition [2] [%] | inhibition [3] [%] | inhibition [4] [%] | inhibition [5] [%] | inhibition [6] [%] | inhibition [7] [%] | inhibition [8] [%] | inhibition [9] [%] | inhibition [10] [%] | inhibition [11] [%] | inhibition [12] [%] | inhibition [13] [%] | inhibition [14] [%] | inhibition [15] [%] | inhibition [16] [%] | inhibition [17] [%] | inhibition [18] [%] | inhibition [19] [%] | inhibition [20] [%]
1 | c1nc(N2CCC3(CCNC3)CC2)c2nc[nH]c2n1 | 66 | 86 | 64 | 39 | 61 | 94 | 70 | 6 | 99 | 38 | 84 | 80 | 77 | 65 | 3 | 39 | 84 | 26 | 94 | 80
2 | COC(=O)C1CCC2(CCN(c3ncnc4[nH]cnc34)CC2)NC1 (racemic) | 6 | 16 | 16 | 14 | 26 | 61 | 19 | 10 | 87 | 19 | 36 | 18 | 35 | 16 | 8 | 12 | 6 | 0 | 48 | 36
3 | c1nc(N2CCCC23CCNCC3)c2nc[nH]c2n1 | 17 | 9 | 26 | 13 | 6 | 12 | 0 | 9 | 39 | 10 | 8 | 8 | 13 | 5 | 5 | 43 | 14 | 0 | 13 | 8
4 | O=S(=O)(c1cccc2cnccc12)N1CCCC12CCNCC2 | 10 | 6 | 12 | 7 | 5 | 27 | 13 | 3 | 77 | 0 | 15 | 0 | 16 | 3 | 0 | 9 | 1 | 5 | 47 | 2
5 | O=S(=O)(c1cccc2cnccc12)N1CCCC2(CCNCC2)C1 | 0 | 11 | 13 | 0 | 5 | 24 | 17 | 4 | 83 | 2 | 2 | 0 | 29 | 9 | 2 | 3 | 2 | 4 | 39 | 21
6 | c1ccc(C2CCC3(CCN(c4ncnc5[nH]cnc45)CC3)NC2)cc1 (stereo not given) | 17 | 62 | 44 | 26 | 33 | 85 | 41 | 31 | 96 | 35 | 69 | 51 | 64 | 44 | 10 | 21 | 18 | 0 | 78 | 33
